Assay: Toxicity liver stage against HepG2, at 10uM
Type: cell-based
Set-up: test concentration 10 uM, cell line HepG2-A16-CD81EGFP
Conditions: human, HepG2-A16-CD81EGFP cells; read-out: INHIBITION
Method in brief: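 Uninfected HepG2-A16-CD81EGFP cells, 3 × 10^3 per well, 1536-well, plated on prespotted compound at 10 μM final, parasite-free screening media added to match infected plates; puromycin 10 μM positive, DMSO 0.5% negative; run in parallel with 48 h PbLuc assay at 37 °C, 5% CO2; viability by CellTiter-Glo luminescence, normalized to controls.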

Row | SMILES | cytotoxicity at 10 µM
1 | COc1ccc(CCC2CCCN(C(=O)CCc3cc(O)no3)C2)cc1 (centres undefined) | -3.66%
2 | NC(=O)c1c[nH]nc1NC(=O)c1cccc(Cl)c1 | -2.39%
3 | O=C1CC2(CCN(CCCO)CC2)CN1Cc1ccc(F)c(F)c1 | -7.73%
4 | COc1ccccc1OCC(=O)N1CCN(Cc2noc(C)n2)CC1 | 3.82%
5 | Cc1nn(-c2ccccc2)c(C)c1-c1ccnc(N2CCCNCC2)n1 | -9.5%
6 | Brc1ccc(C2(NCc3noc(C4CC4)n3)CCC2)cc1 | 13.3%
7 | CCn1ccnc1CN1CCOC(Cn2cccn2)C1 (centres undefined) | -14.7%
8 | CCOc1cc2c(cc1C(=O)O)CCC2 | -18.6%
9 | CC(C)Cc1cc(CNC(=O)c2cccc3c2NCCC3)no1 | -50.7%
10 | CC(c1ccc(F)cc1F)N1CCN(CCC(=O)O)CC1 (centres undefined) | -3.6%
11 | Cc1cc2nc(SCC(=O)N3CCCC3)n(C)c(=O)c2[nH]1 | 11.1%
12 | CC(C)Oc1ccc(NCc2ccc([S+](C)[O-])cc2)c(F)c1 (centres undefined) | 22.4%
13 | CCc1noc(CN2CCN(c3nccs3)CC2)n1 | -1.46%
14 | Cc1ncc(CN2CCCC(O)(c3ccc(F)cc3)CC2)n1C (centres undefined) | -4.04%
15 | CCc1noc(C(C)N2CCN(Cc3ncc(C(C)(C)C)o3)CC2)n1 (centres undefined) | -6.62%
16 | CN(C)CC(=O)N1CCOCC2(C1)CN(c1ccccc1)C(=O)CO2 (centres undefined) | 0.00964%
17 | CC1CN(CC(=O)NC(=O)NCc2cccs2)CCN1CC(F)(F)F (centres undefined) | -0.402%
18 | CNC(=O)[C@@]12CCO[C@@H]1CCN(S(=O)(=O)c1ccccc1F)C2 | -71.2%
19 | CN(C)C(C(=O)NCCSc1ncn[nH]1)c1cccc(F)c1 (centres undefined) | -1.64%
20 | CCc1nnsc1C(=O)NCCC1CCCN(C(C)C)C1 (centres undefined) | 4.95%
21 | COCC[C@]1(O)CCN(C(=O)C2CCN(C3CCCC3)CC2)C[C@H]1C | -0.292%

Row | SMILES | cytotoxicity at 10 µM
22 | Cc1noc2nc3c(c(C(=O)/N=c4\[nH]ncs4)c12)CCC3 | -0.493%
23 | COCCNC(=O)N1CCN(c2cc(F)ccc2F)CC1 | -5.95%
24 | Cc1scc(C(=O)N2CCC3(CC(=O)NC3=O)C2)c1-c1ccccc1 (centres undefined) | -17.5%
25 | CS(=O)(=O)NC[C@]12COC[C@H]1CN(C(=O)c1ccncn1)C2 | 9.2%
26 | OCCN1CCC(CNCc2ccccc2OC(F)(F)F)CC1 | -13.7%
27 | Cc1cnn(CC2CN(Cc3nc4ccccc4nc3C)CCO2)c1 (centres undefined) | -4.02%
28 | Cn1c(N)nnc1SCc1ccc(Cl)cc1Br | 1.48%
29 | CCOc1cc(CN2CCCC2)ccc1Oc1cccc(C#N)n1 | -1.83%
30 | Cc1cc(C)c(CNC(=O)NCc2ccc3c(c2)CCC3)c(=O)[nH]1 | 10.4%
31 | COCCNC(=O)CCc1c(C)nn(-c2nc(C)c(C)c(=O)[nH]2)c1C | 11.1%
32 | Cc1ccsc1CN(CCCO)Cc1nc2ccccc2[nH]1 | -21.3%
33 | COCc1nc(C(=O)NS(=O)(=O)c2ccc(OC)c(C)c2)cs1 | 1.06%
34 | Nc1nccnc1C(=O)N1CCN(CCOc2ccccc2)CC1 | 12.8%
35 | COCC(=O)N(C)Cc1ccc(Cl)c(Cl)c1 | -5.13%
36 | CSc1nccc(NCC2CNCCOC2)n1 (centres undefined) | -5.13%
37 | c1ccc(CN2CCOC[C@H]2c2nc(-c3ccncc3)c[nH]2)nc1 | -0.501%
38 | CCN1CCC(CC(=O)N[C@H](C(=O)O)c2cccc(F)c2F)CC1 | -2.62%
39 | CCCc1nc2c(c(C)c(C)n2CCN(C)C)c(N)c1CC | 12.9%
40 | COc1ccc(NC(=O)c2cccc(OC)c2OC)cc1 | 18.5%
41 | COc1cccc(S(=O)(=O)NC(=O)CCC2CCCC2)c1 | 0.428%
42 | NC(=O)NCC1CCCCN1C(=O)c1ccc(Cl)s1 (centres undefined) | -12.1%

Row | SMILES | cytotoxicity at 10 µM
43 | Cc1sc2nc(CCN)nc(N3CCC(N4CCCC4)CC3)c2c1C | -51.6%
44 | COc1cc(CN2CCCC[C@]3(C)NC(=O)CC[C@H]23)ccc1F | -2.32%
45 | Cc1ccc(C(O)CNC(=O)Nc2cc(C)nn2C)cc1 (centres undefined) | -13.3%
46 | CC(=O)NCCc1ccc(S(=O)(=O)Nc2ccc(C)cc2F)s1 | -5.48%
47 | CCNc1ncc(C(=O)N2CCc3c(nc(C)nc3N(C)C)C2)cn1 | -3.28%
48 | CC(C)N1CCC2(CC1)CC(c1cccnc1)C(=O)N2 (centres undefined) | -67.2%
49 | CC(C)(C)CC(=O)N1CCc2sccc2C1 | 3.61%
50 | COCCN1CCN(C(=O)C2CC=CC2)Cc2cccnc21 | -11.1%
51 | O=C(NCc1nnc2ccccn12)N1CCc2sccc2C1 | -1.25%
52 | COc1c(C2CCCN2CC(=O)Nc2nc(C)cs2)c(C)nn1C (centres undefined) | -6.76%
53 | CCC(C)N(Cc1cccnc1)Cc1cc2c(cc1OC)OCO2 (centres undefined) | 3.17%
54 | CC(C)NC(=O)Nc1ccc(-c2nc(C(C)C)no2)cc1 | -8.56%
55 | CC1CN(C)CCN1C(=O)Cc1cc(Cl)c2c(c1)OCCO2 (centres undefined) | -3.47%
56 | c1cc(CN2CCN(Cc3ccon3)C3(CCCCC3)C2)no1 | -16.7%
57 | CCC1CCCN(S(=O)(=O)c2cnc3onc(C)c3c2)C1 (centres undefined) | 4.72%
58 | CCNc1ccnc(NCC2CNCCO2)n1 (centres undefined) | 3.71%
59 | Cn1cc(Cl)c(C(=O)N2CCC(N3CCc4ccccc4C3)CC2)n1 | -2.27%
60 | CN(C)Cc1csc(-c2nccn2Cc2ccsc2)c1 | -2.47%
61 | Cc1ccc(CCc2nc(C3CCOC3)no2)o1 (centres undefined) | 3.04%
62 | c1cnn(Cc2nnc(C3CCN(C4CCOCC4)CC3)n2C2CC2)c1 | -15.2%
63 | CN(C)C(=O)N1CCC2(CC1)C(=O)N(CC1CCOC1)c1ccccc12 (centres undefined) | 6.68%

Row | SMILES | cytotoxicity at 10 µM
64 | OC[C@@H](O)CN(CCC(F)(F)F)c1ncc(Cl)cn1 | 12.8%
65 | CNC(=O)c1ccc(OC)c(NCc2noc(-c3cccs3)n2)c1 | 2.76%
66 | O=C(c1ccc(-n2cccn2)nc1)N1CCC(c2ccn[nH]2)C1 (centres undefined) | -0.399%
67 | O=C1CC(c2ccc3c(c2)OCO3)c2cnn(C3CCCC3)c2N1 (centres undefined) | 24.3%
68 | Cc1noc(C(C)N2CCN(Cc3ccco3)CC2)n1 (centres undefined) | -3.37%
69 | COc1ccc(COCC(O)CNC(=O)c2ccncc2)cc1 (centres undefined) | -5.31%
70 | CN1C(=O)C(c2cccnc2)CC12CCN(Cc1nccs1)CC2 (centres undefined) | -1.16%
71 | Cc1ccc(C(=O)N2CCCCC2CN(C)C)cc1 (centres undefined) | -9.98%
72 | CN(C)C(=O)NCc1nnc2n1CCN(Cc1cccs1)C2 | -150%
73 | COc1cnc(N2CC(N3CCOCC3)C2)nc1-c1ccnn1C | 6.24%
74 | Cn1cc(C2CCCN2C(=O)c2cnc(-c3ccccn3)s2)cn1 (centres undefined) | -8.1%
75 | Cc1cnc(N2C[C@@H]3[C@@H](C2)OCC(=O)N3CC2CC2)nc1 | -0.357%
76 | CN(Cc1cc2n(n1)CCCNC2)Cc1cc(-c2ccncc2)no1 | 3.67%
77 | CNC(=O)[C@@H]1C[C@@H]2CCN(Cc3ccoc3)C[C@H]2O1 | -108%
78 | CCc1nc(C2CCCN(C(=O)c3cn(C)nc3C)C2)no1 (centres undefined) | -14.5%
79 | CC(CCO)Nc1cccc(C(F)(F)F)n1 (centres undefined) | -2.8%
80 | COc1cccc(CN2CC3(CCNCC3)CCC2=O)c1OC | 6.39%
81 | COC(=O)Cc1cn2cc(C(F)(F)F)ccc2n1 | 9.21%
82 | Cc1nccn1-c1ccc(N2CCC(NC(C)CC(C)C)CC2)cc1 (centres undefined) | 1.71%
83 | CN1CCC(C(=O)N2CCC(=Cc3cccc(F)c3)CC2)CC1=O (centres undefined) | -2.19%
84 | O=S(=O)(Nc1cnc(N2CCOCC2)nc1)c1ccc(Cl)cc1 | -5.82%

Reference: ChEMBL document CHEMBL4513216, “Probing the Open Global Health Chemical Diversity Library for Multistage-Active Starting Points for Next-Generation Antimalarials” (ACS Infect Dis, 2020)
